A number with no mark means an inactive call. Records with an inconclusive call do not appear. Calls of active or inactive are those of the source.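 The calls were made as follows, unless noted: active = cell viability at or below a set limit in both duplicate runs, the limit being the all-compound median minus 4 SD (cut at about 23% in these data, passing the limit was not always enough); inconclusive = no clear call, values can overlap the other calls; inactive = the rest.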
Columns and labels:
[1] = S. cerevisiae growth inhibition in permissive medium (OD615), pilot counter-assay for S. cerevisiae lifespan shortening project, permissive growth control (AID 705;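 active = growth inhibition above 25% in both replicates, a cutoff set 3 SD above the mean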); details: OD615, 24 h, at 10 µM, active compounds read high
How it was run: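 System: engineered DeaD yeast; Medium: permissive raffinose/galactose medium; Compound dosing: 10 µM single dose, 0.25% DMSO; Incubation: 4 h cell pre-growth, 24 h exposure at 30 °C; Technique: OD at 615 nm; Evaluation: growth inhibition from lowered OD615 after 24 h.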

[2] = S. cerevisiae growth inhibition in restrictive medium, OD615, pilot screen, restrictive growth control, yeast lifespan reduction project (AID 706;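 active = growth inhibition above a set limit, 3 SD over mean compound inhibition, in both replicates, cut at about 43% in these data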;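 also: modified DeaD lifespan yeast strain shifted to restrictive glucose medium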); details: OD615, 48 h, at 10 µM, active compounds read high
How it was run: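 Material: modified S. cerevisiae; buffer or medium: CSMM-D glucose medium; doses: one concentration, 10 µM final, 0.25% DMSO; incubation: 48 h compound exposure at 30 °C; detection: optical density at 615 nm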

[3] = doxorubicin toxicity protection in MRP-1 cells – H69AR cells, CellTiter-Glo, duplicate, MRP-1 activator project, pilot screen (AID 807;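 active = viability increase at or above a cutoff of the median across tested compounds plus 3 SD, cut at about 8.5% in these data, passing the limit was not always enough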;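 also: compound pretreatment 18-22 h then 72 h combined with doxorubicin; 0% = doxorubicin alone and 100% = vehicle without doxorubicin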); details: H69AR viability with doxorubicin, CellTiter-Glo luminescence; at 10 µM; active compounds read high
[4] = viability of HCT116 without oncogenic beta-catenin – human colon tumor cells, pilot screen (AID 823); details: HCT116 beta-catenin knockout viability, CellTiter-Glo, 60 h; at 10 µM; active compounds read low;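 also: 0% = wells killed by 20 µM Hyamine and 100% = untreated DMSO cell wells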
[5] = viability of PTEN-null HCT116 cells – cell-based, HCT116 clonal line, CellTiter-Glo, pilot screen (AID 824;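 active = viability at or below 27.92% in each of two runs, the all-compound median minus 4 SD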;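 also: 0% = 20 µM Hyamine control and 100% = vehicle cell control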); details: HCT116 PTEN-deleted viability, 60 h, at 10 µM, active compounds read low
[6] = RAM pathway blockade in budding yeast – dse1pr::URA3 reporter, 5-FOA selection, pilot screen (AID 869;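 active = inhibition over a set limit, the all-compound mean plus 3 SD, in both replicate runs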;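 also: 0% = DMSO wells with no growth and 100% = 10 µM 1-NA-PP1 with full growth; RAM network block rescues cells from 5-FOA so hits raise OD615 growth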); details: S. cerevisiae dse1pr::URA3 5-FOA growth, OD615, 2 d; at 10 µM; active compounds read high; strain carries analog-sensitive mutant Cbk1 kinase
[7] = RAM signaling pathway blockade in yeast – S. cerevisiae, Pdr1DBD-CYC8 efflux-inhibited sensitized strain, primary screen (AID 1298;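 active = RAM network inhibition above 8.4% in each of two replicates, 3 SD over the compound average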;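 also: 0% = DMSO untreated cells without growth and 100% = 10 µM 1-NA-PP1 full growth; higher means more yeast growth rescued from 5-FOA killing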); details: S. cerevisiae cbk1-as DSE1-URA3 strain, 5-FOA growth OD615, 2 d; at 50 µM; active compounds read high

O=C(c1ccc(NC2=NC3CS(=O)(=O)CC3S2)cc1)N1CCN(C(=O)c2ccco2)CC1 (configuration not stated)
growth inhibition [1]: -12.1% | growth inhibition [2]: -8.33% | viability increase [3]: 0.69% | viability [4]: 104% | viability [5]: 98.3% | inhibition [6]: 2.96% | RAM network inhibition [7]: 4.06%

CCC(C)NC(=O)c1cnc2n(c1=O)CCS2 (configuration not stated)
growth inhibition [1]: 0.08% | growth inhibition [2]: -1.8% | viability increase [3]: 1.88% | viability [4]: 103% | viability [5]: 103% | inhibition [6]: 1.18% | RAM network inhibition [7]: 1.25%

Cc1ccc(C2c3c(oc4cc(C)c(C)cc4c3=O)C(=O)N2CCCN2CCOCC2)cc1 (configuration not stated)
growth inhibition [1]: -5.16% | growth inhibition [2]: -18.6% | viability increase [3]: -4.87% | viability [4]: 83.3% | viability [5]: 90% | inhibition [6]: 3.33% | RAM network inhibition [7]: -0.94%

COc1cccc(-n2c(Cc3cc(=O)[nH]c(=O)[nH]3)nnc2SCC(=O)NC2CCCCC2)c1
growth inhibition [1]: -4.46% | growth inhibition [2]: -1.15% | viability increase [3]: -1.6% | viability [4]: 100% | viability [5]: 101% | inhibition [6]: 1.86% | RAM network inhibition [7]: 3.48%

COc1ccc(Cl)cc1N(CC(=O)N1CCC(C)CC1)S(C)(=O)=O
growth inhibition [1]: 5.7% | growth inhibition [2]: 0.85% | viability increase [3]: -1.75% | viability [4]: 96.6% | viability [5]: 92.7% | inhibition [6]: 0.155% | RAM network inhibition [7]: 1.72%

CCOCCCNC(=O)C(c1ccc(Cl)cc1)N1CCN(C(=O)c2ccco2)CC1 (configuration not stated)
growth inhibition [1]: -19.4% | growth inhibition [2]: -17.1% | viability increase [3]: -2.12% | viability [4]: 101% | viability [5]: 96.2% | inhibition [6]: 2.34% | RAM network inhibition [7]: 5.86%

CCCCC(CC)C(=O)NCCCN1CCN(CCCNC(=O)C(CC)CCCC)CC1 (configuration not stated)
growth inhibition [1]: -6.17% | growth inhibition [2]: 2.97% | viability increase [3]: -1.81% | viability [4]: 87.3% | viability [5]: 90.6% | inhibition [6]: -0.16% | RAM network inhibition [7]: 2.42%

COc1ccc(OC)c(C2CC(=O)c3c([nH]c(C(=O)OCC4CCCO4)c3C)C2)c1 (configuration not stated)
growth inhibition [1]: -8.91% | growth inhibition [2]: -10.4% | viability increase [3]: -4.85% | viability [4]: 43.8% | viability [5]: 39% | inhibition [6]: 1.52% | RAM network inhibition [7]: 0.79%

COc1ccc(OCC(=O)Nc2cccc(C(C)=O)c2)cc1
growth inhibition [1]: 0.595% | growth inhibition [2]: 15.9% | viability increase [3]: -0.88% | viability [4]: 93.9% | viability [5]: 94.6% | inhibition [6]: 0.74% | RAM network inhibition [7]: 2.7%

O=C(O)Cc1ccc(NC(=O)C2CCCCC2C(=O)O)cc1 (configuration not stated)
growth inhibition [1]: -15% | growth inhibition [2]: -6.54% | viability increase [3]: 0.06% | viability [4]: 95.5% | viability [5]: 103% | inhibition [6]: 0.385% | RAM network inhibition [7]: 2.44%

O=C1C(O)CC2c3ccccc3CC3(CCCC3)N12 (configuration not stated)
growth inhibition [1]: -14.1% | growth inhibition [2]: -11.3% | viability increase [3]: -0.65% | viability [4]: 99.4% | viability [5]: 90.4% | inhibition [6]: 0.65% | RAM network inhibition [7]: 8.18%

CCN1CCCC1CNC(=O)c1cc2c(-c3ccc(Cl)cc3)nn(C)c2s1 (configuration not stated)
growth inhibition [1]: -7.45% | growth inhibition [2]: 10.1% | viability increase [3]: -8.33% | viability [4]: 2.03% (active) | viability [5]: 2.04% (active) | inhibition [6]: 1.31% | RAM network inhibition [7]: 8.33%

CS(=O)(=O)Nc1ccc2c3c(cccc13)CC2
growth inhibition [1]: -15.4% | growth inhibition [2]: -15.1% | viability increase [3]: -1.25% | viability [4]: 97.7% | viability [5]: 90.1% | inhibition [6]: 1.14% | RAM network inhibition [7]: 7.52%

O=C(NCCc1ccc(Cl)cc1)C1CC(=O)N(C2CCCCC2)C1 (configuration not stated)
growth inhibition [1]: -4.04% | growth inhibition [2]: -5.98% | viability increase [3]: -0.99% | viability [4]: 94.6% | viability [5]: 101% | inhibition [6]: 1.06% | RAM network inhibition [7]: 0.58%

COCc1cc(C)nc(SCC(=O)Nc2cccc3cccnc23)c1C#N
growth inhibition [1]: -15.3% | growth inhibition [2]: -12.6% | viability increase [3]: -1.44% | viability [4]: 88.1% | viability [5]: 86.4% | inhibition [6]: 1.2% | RAM network inhibition [7]: 8.57%

CCCN(CCC(=O)Nc1ccccc1F)CC1CC1
growth inhibition [1]: -12.8% | growth inhibition [2]: -18.1% | viability increase [3]: -1.44% | viability [4]: 99.1% | viability [5]: 95.3% | inhibition [6]: 0.64% | RAM network inhibition [7]: -0.31%

CCCCCCc1c(O)nc(SCC(=O)O)[nH]c1=O
growth inhibition [1]: 5.63% | growth inhibition [2]: 13.4% | viability increase [3]: 0.25% | viability [4]: 108% | viability [5]: 101% | inhibition [6]: 2.51% | RAM network inhibition [7]: -0.58%

CC(CCc1ccco1)NC(=O)Cn1ncc2c(=O)oc3ccccc3c21 (configuration not stated)
growth inhibition [1]: -15.7% | growth inhibition [2]: -12.5% | viability increase [3]: -3.03% | viability [4]: 105% | viability [5]: 93.7% | inhibition [6]: 1.96% | RAM network inhibition [7]: 5.79%

COc1ccc(OC)c(N(CC(=O)NC2CC2)S(=O)(=O)c2ccc(C)cc2)c1
growth inhibition [1]: -13.6% | growth inhibition [2]: -20.4% | viability increase [3]: -0.94% | viability [4]: 96.1% | viability [5]: 93.2% | inhibition [6]: 0.73% | RAM network inhibition [7]: 3.7%

COCCn1c(SCC(=O)OCc2ccccc2)nc2c1c(=O)[nH]c(=O)n2C
growth inhibition [1]: 4.3% | growth inhibition [2]: 1.99% | viability increase [3]: 1.83% | viability [4]: 98.6% | viability [5]: 105% | inhibition [6]: 0.815% | RAM network inhibition [7]: 5.05%

O=C(C1CCC(=O)N1Cc1cccnc1)N1CCN(c2ccc(F)cc2)CC1 (configuration not stated)
growth inhibition [1]: -0.085% | growth inhibition [2]: -9.05% | viability increase [3]: -2.73% | viability [4]: 90.1% | viability [5]: 88.4% | inhibition [6]: 0.585% | RAM network inhibition [7]: 5.89%

c1ccc(-c2cnnc(N3CCCCC3)n2)cc1
growth inhibition [1]: -4.88% | growth inhibition [2]: 8.84% | viability increase [3]: -1.75% | viability [4]: 102% | viability [5]: 97.4% | inhibition [6]: 0.13% | RAM network inhibition [7]: 5.69%

O=C(CSc1nc(-c2ccco2)cc(C(F)(F)F)n1)N1CCN(Cc2ccccc2)CC1
growth inhibition [1]: -6.8% | growth inhibition [2]: -13.4% | viability increase [3]: -4.54% | viability [4]: 86.8% | viability [5]: 82.8% | inhibition [6]: -0.555% | RAM network inhibition [7]: 6.26%

C=C1c2cc(CC)ccc2NC(=O)N1c1ccc(C)cc1
growth inhibition [1]: -6.46% | growth inhibition [2]: -2.23% | viability increase [3]: 3.36% | viability [4]: 97.9% | viability [5]: 101% | inhibition [6]: 0.37% | RAM network inhibition [7]: 0.61%

CCCOc1ccc(C(=O)NCCC(=O)NCCCC(=O)OCC)cc1
growth inhibition [1]: -14.6% | growth inhibition [2]: -20.7% | viability increase [3]: 0.2% | viability [4]: 91.8% | viability [5]: 104% | inhibition [6]: 1.34% | RAM network inhibition [7]: 0.47%

COC(=O)CC1=C(C)C(=O)CC2C(C)(C)CCCC12C (configuration not stated)
growth inhibition [1]: 4.86% | growth inhibition [2]: -8.22% | viability increase [3]: 1.01% | viability [4]: 85.6% | viability [5]: 94% | inhibition [6]: 1.27% | RAM network inhibition [7]: 4.48%

CCOC(=O)Cc1csc(NC(=O)CN(C)S(=O)(=O)c2cccc3cccnc23)n1
growth inhibition [1]: -11.1% | growth inhibition [2]: -7.54% | viability increase [3]: -4.61% | viability [4]: 93.5% | viability [5]: 81.7% | inhibition [6]: 1.14% | RAM network inhibition [7]: 4.44%

CCCCCSc1nc2c(c(=O)[nH]c(=O)n2C)n1C(C)C
growth inhibition [1]: -8.31% | growth inhibition [2]: -3.84% | viability increase [3]: 1.12% | viability [4]: 89.5% | viability [5]: 85.4% | inhibition [6]: 1.3% | RAM network inhibition [7]: 1.95%

COc1ccc(C2SCC(C(=O)O)N2C(C)=O)cc1OC (configuration not stated)
growth inhibition [1]: 0.095% | growth inhibition [2]: 1.78% | viability increase [3]: 0.1% | viability [4]: 96.5% | viability [5]: 102% | inhibition [6]: 1.33% | RAM network inhibition [7]: 7.78%

CCC(=O)Nc1nc2c(OC)ccc(C)c2s1
growth inhibition [1]: -17.7% | growth inhibition [2]: -14.1% | viability increase [3]: -5.96% | viability [4]: 96.4% | viability [5]: 92.2% | inhibition [6]: 0.225% | RAM network inhibition [7]: 1.37%

Cc1cc(OCCN2CCCC2)ccc1C(C)C
growth inhibition [1]: -4.67% | growth inhibition [2]: -1.01% | viability increase [3]: -1.29% | viability [4]: 89.1% | viability [5]: 91.3% | inhibition [6]: 2.1% | RAM network inhibition [7]: 8.59%

Cc1ccccc1S(=O)(=O)Cc1ccc(C(=O)N2CCN(C3CCCCC3)CC2)o1
growth inhibition [1]: -9.92% | growth inhibition [2]: -5.71% | viability increase [3]: -1.48% | viability [4]: 95.1% | viability [5]: 89.6% | inhibition [6]: 0.385% | RAM network inhibition [7]: 4.62%

CCOC(=O)N1CCC(NC(=O)CN2C(=O)CSc3nc(C)cc(C)c32)CC1
growth inhibition [1]: -8.91% | growth inhibition [2]: 6.29% | viability increase [3]: -0.46% | viability [4]: 109% | viability [5]: 97.7% | inhibition [6]: -0.65% | RAM network inhibition [7]: 0.43%

O=C(O)CCc1ccc(-c2cccs2)n1-c1ccc(C(=O)O)cc1
growth inhibition [1]: -3.21% | growth inhibition [2]: 3.42% | viability increase [3]: -0.51% | viability [4]: 98.7% | viability [5]: 93.5% | inhibition [6]: 2.39% | RAM network inhibition [7]: -0.68%

Nc1nc(-c2ccc3c(c2)CCCC3)cs1
growth inhibition [1]: 2.05% | growth inhibition [2]: 29.1% | viability increase [3]: -0.58% | viability [4]: 86.2% | viability [5]: 88.2% | inhibition [6]: 0.275% | RAM network inhibition [7]: 2.64%

O=C(Nc1nc(-c2cccs2)cs1)c1ccc(S(=O)(=O)N2CCCCC2)cc1
growth inhibition [1]: 0.945% | growth inhibition [2]: -2.17% | viability increase [3]: -3.02% | viability [4]: 71.7% | viability [5]: 61.8% | inhibition [6]: 1.4% | RAM network inhibition [7]: 4.06%

From PubChem BioAssay
